Measured values gathered from unrelated publications.
Each line is one published result; the experiments were not run side by side.
Target: Mitogen-activated protein kinase 10 (MAPK10, Homo sapiens, UniProt P53779)

N#CC1(c2ccccn2)CCN(Cc2cc(C(=O)O)c(=O)n3ccccc23)CC1 — remaining binding (cell-free assay, competition with immobilised ligand; 1 µM): 82%
COc1ncccc1-c1cnn2ccc(N3CCN(C(=O)OC(C)C)CC3)nc12 — remaining binding (binding, competition with immobilised ligand; 1 µM): 100%
O=c1[nH]c2ccccc2n1C1CCN(Cc2ccc(-c3[nH]c4cc5ncnc5cc4nc3-c3ccccc3)cc2)CC1 — remaining signal (cell-free assay; 0.5 µM): 96%
COc1cc(Nc2ncc(F)c(Nc3ccc4c(n3)NC(=O)C(C)(C)O4)n2)cc(OC)c1OC — inhibition (binding, competition with immobilised ligand; 10 µM): 100%
CC(C)(C)c1cc(C=C(C#N)C#N)cc(Br)c1O — remaining activity (enzyme activity, inhibitor; 0.5 µM): 92.5%
Cn1cncc1[C@](O)(COc1ccc(C#N)cc1-c1ccc(OC(F)(F)F)cc1)c1ccc(C#N)cc1 — remaining binding (cell-free assay, competition with immobilised ligand; 1 µM): 70%
Cc1nn(C)cc1-c1nc2c(N3CCN(Cc4ccc(Cl)cc4)CC3)c(Cl)cnc2[nH]1 — remaining binding (binding, competition with immobilised ligand; 1 µM): 100%
Nc1ncc(-c2nc(N3CCOCC3)nc(N3CCOCC3)n2)c(C(F)F)n1 — remaining binding (binding, competition with immobilised ligand; 10 µM): 90%
NC(=O)c1nc(Nc2ccccc2)sc1NC(=O)C1CCCCC1 — remaining binding (cell-free assay, competition with immobilised ligand; 10 µM): 5.4%
Cn1cc(-c2cc(F)cc(N3CCn4c(cc5c4CCCC5)C3=O)c2CO)cc(Nc2ccc(N3CCN(C4COC4)CC3)cn2)c1=O — inhibition (enzyme activity, inhibitor; 0.1 µM): 5%
